Converted amounts (≈) assume the structure as drawn.

For test [1], the system named is Trypanosoma cruzi. The test can be described thus: Antiparasitic activity against Trypanosoma cruzi Y amastigotes infected gamma irradiated L6E9 myoblast. The test is classed as functional, organism-based. Conditions: L6E9, light or radiation study. Put shortly: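 Gamma-irradiated L6E9 myoblasts were kept in DMEM with 20% FCS for 24 h at 37 °C and 5% CO₂. They were then infected with Y-strain trypomastigotes or amastigotes (4.17 × 10⁶/well) for 2 h at 37 °C and 7% CO₂, then washed. [5,6-³H]uracil and aqueous drug solutions were added for 72 h. TCA-precipitable counts were taken on day 3, and percent inhibition was calculated from cpm differences versus control.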

The subject of test [2] is Toxoplasma gondii. The test can be described thus: Antiparasitic activity against Toxoplasma gondii tachyzoites m2m3 infected HFF cells. The format is functional, organism-based. In outline:
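YFP-expressing m2m3 tachyzoites, filtered and needle-passed, were inoculated at 10⁴/ml onto confluent HFF monolayers. Medium was DMEM with 10% fetal bovine serum, 2 mM glutamine and 1 mM pyruvate, with drugs serially diluted in it. Plates were held at 37 °C and read daily for fluorescence from the bottom (ex 510, em 540 nm). IC50 came from fitting I = Imax·C/(IC50 + C), with Imax = 100%.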

Test [3] deals with Trypanosoma cruzi. Put plainly: Antiparasitic activity against Trypanosoma cruzi Y infected gamma irradiated L6E9 myoblast. The following applies: L6E9, light or radiation study.

A word on the IC50: it is the concentration that gives 50% inhibition. For the compound `N#CSCCOc1ccc(Oc2cccc(F)c2)cc1`, the values for the IC50 in test [1], in test [2] and in test [3] were 4.3 µM, 15.8 µM and 1.74 µg/mL (≈ 6.01 µM), respectively.
On to `N#CSCCOc1ccc(Oc2ccccc2)cc1`, for which the IC50 in test [1] came to 12 µM; in test [2], 2.8 µM; in test [3] it was 2.6 µg/mL (≈ 9.58 µM).
Turning to `O=C1C(O)=C([C@H]2CC[C@H](c3ccc(Cl)cc3)CC2)C(=O)c2ccccc21` [ATOVAQUONE], the IC50 in test [2] is 0.29 µM.
For `Fc1ccc(Oc2ccc(OCCOC3CCCCO3)cc2)cc1` (stereo unspecified), the IC50 in test [1] was 14.4 µM; in test [2], 6.16 µM; in test [3], more than 20 µg/mL.
Consider `Fc1cccc(Oc2ccc(OCCOC3CCCCO3)cc2)c1` (stereo unspecified), for which the values for the IC50 in test [1], in test [2] and in test [3] were 19 µM, 3.99 µM and more than 20 µg/mL, respectively.
For `N#CSCCOc1ccc(Oc2ccc(F)cc2)cc1` the same measures were 3.7 µM, 3.85 µM and 1.95 µg/mL (≈ 6.74 µM).

(Values after ChEMBL document CHEMBL1149670, “Fluorine-containing aryloxyethyl thiocyanate derivatives are potent inhibitors of Trypanosoma cruzi and Toxoplasma gondii proliferation” (Bioorg Med Chem Lett, 2007).)
